Assay results: ChEMBL document CHEMBL1129451, “Novel potent sigma 1 ligands: N-[omega-(tetralin-1-yl)alkyl]piperidine derivatives” (J Med Chem, 1996)

Key:
[1] = molecular target: T1, 5-hydroxytryptamine receptor 1A (Rattus norvegicus, UniProt P19327); assay: Binding affinity was tested on 5-hydroxytryptamine 1A receptor using radioligand [3H]5-HT binding assay.
T1 sequence (P19327 whole entry): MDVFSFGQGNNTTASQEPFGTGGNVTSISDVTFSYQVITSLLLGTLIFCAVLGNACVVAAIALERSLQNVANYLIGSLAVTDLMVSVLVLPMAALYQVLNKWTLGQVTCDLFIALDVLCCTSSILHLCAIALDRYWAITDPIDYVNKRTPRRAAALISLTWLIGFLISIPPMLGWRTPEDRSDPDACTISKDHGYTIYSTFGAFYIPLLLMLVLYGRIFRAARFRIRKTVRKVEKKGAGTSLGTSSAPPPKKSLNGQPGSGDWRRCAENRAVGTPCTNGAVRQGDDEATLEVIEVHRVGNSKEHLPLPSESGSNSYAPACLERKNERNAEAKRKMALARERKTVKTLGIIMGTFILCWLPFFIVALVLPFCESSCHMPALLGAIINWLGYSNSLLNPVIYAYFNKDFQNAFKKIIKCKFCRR
Outline: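 Six to nine drug concentrations, triplicate samples, two to three independent experiments. IC50 converted to Ki by Cheng–Prusoff, with Kd and Bmax from saturation experiments.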

[2] = molecular target: Serotonin 2 (5-HT2) receptor (Rattus norvegicus) (UniProt P30994+P08909+P14842); assay: Percentage specific displacement of radioligand [3H]ketanserin from 5-hydroxytryptamine 2 receptor; assay type: protein assay; parameters: concentration or dose not given beside the values
Sequence of Serotonin 2 (5-HT2) receptor (Rattus norvegicus) (P08909 whole entry, looked up): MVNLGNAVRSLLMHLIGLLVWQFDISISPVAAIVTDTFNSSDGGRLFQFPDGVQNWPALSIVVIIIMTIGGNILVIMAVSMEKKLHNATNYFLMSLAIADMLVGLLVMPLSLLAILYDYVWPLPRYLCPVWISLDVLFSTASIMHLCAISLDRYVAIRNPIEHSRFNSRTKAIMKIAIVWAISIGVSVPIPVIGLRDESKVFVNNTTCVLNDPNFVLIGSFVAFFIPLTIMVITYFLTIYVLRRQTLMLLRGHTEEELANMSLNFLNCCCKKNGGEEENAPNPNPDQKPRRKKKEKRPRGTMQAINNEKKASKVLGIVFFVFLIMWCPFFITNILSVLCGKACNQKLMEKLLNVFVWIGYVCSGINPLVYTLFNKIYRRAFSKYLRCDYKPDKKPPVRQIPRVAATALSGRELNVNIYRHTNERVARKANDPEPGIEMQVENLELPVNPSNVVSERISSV
Sequence of Serotonin 2 (5-HT2) receptor (Rattus norvegicus) (P14842 whole entry, looked up): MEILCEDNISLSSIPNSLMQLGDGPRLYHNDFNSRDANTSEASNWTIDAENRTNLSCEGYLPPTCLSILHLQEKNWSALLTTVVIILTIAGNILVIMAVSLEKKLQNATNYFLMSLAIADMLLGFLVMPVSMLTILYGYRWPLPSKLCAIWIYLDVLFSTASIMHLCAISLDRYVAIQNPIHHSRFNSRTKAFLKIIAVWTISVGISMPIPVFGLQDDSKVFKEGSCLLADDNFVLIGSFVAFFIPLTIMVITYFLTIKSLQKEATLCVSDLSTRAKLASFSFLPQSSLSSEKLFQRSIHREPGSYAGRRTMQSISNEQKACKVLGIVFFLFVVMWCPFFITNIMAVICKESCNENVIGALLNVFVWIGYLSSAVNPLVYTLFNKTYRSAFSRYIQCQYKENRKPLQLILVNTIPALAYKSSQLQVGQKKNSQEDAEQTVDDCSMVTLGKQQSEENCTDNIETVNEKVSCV
Sequence of Serotonin 2 (5-HT2) receptor (Rattus norvegicus) (P30994 whole entry, looked up): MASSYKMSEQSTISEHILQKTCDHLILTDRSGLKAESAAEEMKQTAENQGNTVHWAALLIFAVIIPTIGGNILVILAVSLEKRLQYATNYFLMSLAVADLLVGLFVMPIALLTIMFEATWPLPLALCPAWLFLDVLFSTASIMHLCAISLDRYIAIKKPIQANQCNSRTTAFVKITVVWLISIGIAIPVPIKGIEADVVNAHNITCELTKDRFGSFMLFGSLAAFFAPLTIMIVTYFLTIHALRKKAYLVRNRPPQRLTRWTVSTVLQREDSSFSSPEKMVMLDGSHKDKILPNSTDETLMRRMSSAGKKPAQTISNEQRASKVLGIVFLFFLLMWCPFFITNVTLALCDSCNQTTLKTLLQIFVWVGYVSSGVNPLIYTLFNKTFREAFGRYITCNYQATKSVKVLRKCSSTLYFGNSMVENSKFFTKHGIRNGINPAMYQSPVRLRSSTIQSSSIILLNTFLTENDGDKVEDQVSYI

[3] = molecular target: D(2) dopamine receptor (Rattus norvegicus) (UniProt P61169); assay: (§1) Binding affinity was tested on Dopamine receptor D2 using radioligand [3H]spiroperidol; parameters: concentration or dose not given beside the values
Sequence of D(2) dopamine receptor (Rattus norvegicus) (P61169 whole entry): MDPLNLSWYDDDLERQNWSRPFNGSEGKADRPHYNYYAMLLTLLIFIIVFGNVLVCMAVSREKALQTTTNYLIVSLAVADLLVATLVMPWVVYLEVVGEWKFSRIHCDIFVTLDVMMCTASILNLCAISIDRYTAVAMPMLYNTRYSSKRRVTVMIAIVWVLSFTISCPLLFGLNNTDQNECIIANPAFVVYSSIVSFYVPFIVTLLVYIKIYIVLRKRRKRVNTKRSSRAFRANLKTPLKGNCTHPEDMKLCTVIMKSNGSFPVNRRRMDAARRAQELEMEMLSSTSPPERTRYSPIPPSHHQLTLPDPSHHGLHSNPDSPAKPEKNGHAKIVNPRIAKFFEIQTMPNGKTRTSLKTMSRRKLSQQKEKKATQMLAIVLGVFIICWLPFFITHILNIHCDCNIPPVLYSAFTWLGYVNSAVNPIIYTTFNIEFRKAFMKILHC
Outline: (§2)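 Rat striatal membranes labelled with [3H]spiroperidol; (+)-butaclamol defined specific binding. […] Ki by Cheng–Prusoff using Bmax and Kd from saturation experiments. Tested as hydrogen oxalate salts (some hydrochlorides); oxalate interference excluded at highest concentration.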

[4] = molecular target: Glutamate NMDA receptor; assay: Binding affinity was tested on Phencyclidine binding assay.; assay type: protein-complex assay
Outline: (§3)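 [3H]phencyclidine binding to rat hippocampus membranes, with (+)-N-allylnormetazocine (SKF 10,047) defining specific binding. […] Ki via Cheng–Prusoff with Bmax and Kd taken from saturation experiments.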

[5] = molecular target: Sigma-1 receptor (Rattus norvegicus); assay: Binding affinity was tested on Sigma-1 receptor using radioligand [3H](+)-pentazocine binding assay.
[6] = molecular target: Serotonin 2 (5-HT2) receptor (Rattus norvegicus, UniProt P30994+P08909+P14842); assay: Percentage specific displacement of radioligand [3H]-ketanserin from 5-hydroxytryptamine 2 receptor; assay type: protein assay
[7] = molecular target: T2, D(2) dopamine receptor (Rattus norvegicus, UniProt P61169); assay: as §1
T2 sequence (P61169 whole entry): as above
Outline: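 Ki by Cheng–Prusoff using Bmax and Kd from saturation experiments. Tested as hydrogen oxalate salts (some hydrochlorides); oxalate interference excluded at highest concentration.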

[8] = molecular target: T3, Glutamate NMDA receptor (Rattus norvegicus) (UniProt P35439+Q00959+Q00960+Q00961+Q62645+Q8VHN2+Q9R1M7); assay: Percentage specific displacement of radioligand [3H]phencyclidine from Phencyclidine receptor; assay type: protein-complex assay
Outline: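 Rat hippocampus membranes, [3H]phencyclidine radioligand; (+)-N-allylnormetazocine (SKF 10,047) defined specific binding. Percent specific displacement run in triplicate at a single stated compound concentration.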

[9] = molecular target: D(2) dopamine receptor (Rattus norvegicus) (UniProt P61169); assay: (§4) Binding affinity of compound towards Dopamine receptor D2 was determined in rat striatal homogenate using [3H]- spiperone as radioligand; outline: as §2
[10] = molecular target: T3, Glutamate NMDA receptor (Rattus norvegicus); assay: Binding affinity of compound was tested on Phencyclidine binding assay.; assay type: protein-complex assay; outline: as §3
[11] = Binding affinity of compound was tested on Phencyclidine binding assay.
[12] = molecular target: T2, D(2) dopamine receptor; assay: as §4; outline: as §2

SMILES | Ki [1] | Displacement [2] | Displacement [3] | Ki [4] | Ki [5] | further results
c1ccc2c(c1)CCCC2CCCCN1CCCCC1 (configuration not stated) | > 1430 nM | 64% | 27% | 5560 nM | 4.7 nM | 
COc1ccc2c(c1)C(CCCN1CCCCC1)CCC2 (configuration not stated) | > 1430 nM |  |  |  | 63.2 nM | Ki [6]: > 5520 nM; Ki [7]: > 1850 nM; Displacement [8]: 88%
CC1(C)CCCN(CCCCC2CCCc3ccccc32)C1 (configuration not stated) | > 1430 nM |  |  | > 92600 nM | 0.8 nM | Ki [7]: > 10000 nM
c1ccc2c(c1)CCCC2CCCN1CCCCC1 (configuration not stated) | > 1430 nM | 21% |  |  |  | Displacement [9]: 0%; Displacement [8]: 95%
c1cc2c(s1)CCCC2CCCN1CCCCC1 (configuration not stated) |  |  |  | > 92600 nM |  | 
C1=C(CCCCN2CCCCC2)c2ccccc2CC1 | > 1430 nM | 12% | 0% |  | 3.9 nM | Displacement [10]: 92%
c1ccc2c(c1)CCN(CCCCC1CCCc3ccccc31)C2 (configuration not stated) |  |  |  | > 92600 nM | 3.7 nM | 
C=CCN1CCC2c3cc(O)ccc3CC1C2C (configuration not stated) |  |  |  |  |  | Ki [11]: 370 nM
c1ccc(CC2CCN(CCCCC3CCCc4ccccc43)CC2)cc1 (configuration not stated) | 285 nM |  |  | > 92600 nM | 30 nM | 
CCCN(CCC)CCCCC1CCCc2ccccc21 (configuration not stated) | 200 nM | 66% | 31% | 9910 nM | 4.7 nM | 
COc1cccc2c1CCCC2CCCN1CCCC(C)(C)C1 (configuration not stated) | 898 nM |  |  | 34.2 nM |  | Ki [7]: > 10000 nM
CCCN(CCC)CCCCC1=CCCc2ccccc21 | 357 nM | 60% | 40% | 2600 nM | 3.9 nM | 
CCCN(CCC)CCCC1CCCc2ccccc21 (configuration not stated) | 400 nM | 51% | 0% | 48100 nM | 6.7 nM | 
COc1cccc2c1CCCC2CCCN1CCC(Cc2ccccc2)CC1 (configuration not stated) | < 0.14 nM |  |  | > 92600 nM |  | Ki [12]: 1300 nM
COc1cccc2c1CCCC2CCCN1CCCCC1 (configuration not stated) | > 1430 nM |  |  | 3240 nM |  | Ki [6]: > 5520 nM; Ki [7]: > 1850 nM
CC1(C)CCCN(CCCC2CCCc3cscc32)C1 (configuration not stated) | > 1430 nM |  |  | 9.4 nM |  | 
